Series [1] concerns Plasmodium falciparum. In words: Antiplasmodial activity against drug-sensitive Plasmodium falciparum 3D7 ring stage infected in human erythrocytes after 72 hrs by DAPI staining based method. It is filed as functional, organism-based. Particulars: 3D7, 72 h. The procedure, abridged:
(§1)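 Sorbitol-synchronized ring-stage parasites in O+ erythrocytes (2% parasitemia, 0.3% hematocrit), culture medium RPMI-1640 with Albumax and human serum. 16-point dilution series, 40 μM to 0.5 nM, 72 h at 95% N2/5% O2/5% CO2. Parasites stained with DAPI in Triton X-100/saponin permeabilization buffer, counted by confocal imaging. Normalized to 0.4% DMSO and 5 μM puromycin controls. IC50 from four-parameter logistic fit.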

Series [2] relates to HEK293. Kind of series: Cytotoxicity against human HEK293 cells at 40 uM after 72 hrs by resazurin dye based fluorescence assay. Conditions: hek293, 72 h. It is filed as cell-based. The gist of the method:
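HEK293 cells grown in DMEM with 10% FBS, seeded at 2000 cells/well 24 h before dosing. Compounds given as in the parasite assay (top 40 μM), 72 h at 37 °C and 5% CO2. Medium then replaced with 44 μM resazurin; fluorescence (530/595 nm) read after a further 5–6 h. Normalized to in-plate controls.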
In general terms: Resazurin is reduced to fluorescent resorufin, in cell work by metabolically active cells.

The subject of series [3] is Plasmodium falciparum. Kind of series: Antiplasmodial activity against 4-aminoquinoline/antifolates-resistant Plasmodium falciparum Dd2 ring stage infected in human erythrocytes after 72 hrs by DAPI staining based method. Particulars: Dd2, 72 h. It is filed as functional, organism-based. The procedure, abridged: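 Sorbitol-synchronized ring-stage parasites at 2% parasitemia, 0.3% hematocrit in human O+ erythrocytes. 16-point concentration-response, 40 μM to 0.5 nM. DAPI added in permeabilization buffer (Triton X-100, saponin, EDTA). Parasites counted by confocal high-content imaging. Normalized to DMSO and 5 μM puromycin controls. IC50 from four-parameter logistic fit.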

Series [4] relates to Plasmodium falciparum. Kind of series: Antiplasmodial activity against 4-aminoquinoline/antifolates-resistant Plasmodium falciparum Dd2 ring stage infected in human erythrocytes at 40 uM after 72 hrs by DAPI staining based method. It is filed as functional. The procedure, abridged: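 Sorbitol-synchronized ring-stage parasites at 2% parasitemia, 0.3% hematocrit in human O+ erythrocytes. Culture medium: RPMI-1640 with glutamine, hypoxanthine, Albumax, human serum. 16-point concentration-response, 40 μM to 0.5 nM. Incubated 72 h under 95% N2, 5% O2, 5% CO2. DAPI added in permeabilization buffer (Triton X-100, saponin, EDTA). Parasites counted by confocal high-content imaging. Normalized to DMSO and 5 μM puromycin controls. IC50 from four-parameter logistic fit.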

In series [5] the test system is Plasmodium falciparum. Kind of series: Antiplasmodial activity against drug-sensitive Plasmodium falciparum 3D7 ring stage infected in human erythrocytes at 40 uM after 72 hrs by DAPI staining based method. It is filed as functional, organism-based. The gist of the method:
as §1

The source made the active and inactive calls. The rule behind the calls is not given here.

As a reminder, the IC50 is the concentration needed to halve the response being measured. Low values mean inhibition by little substance, high ones a need for much substance.

Compound `C[C@H]1[C@H](OC(=O)CCC(=O)O)O[C@@H]2O[C@@]3(C)CC[C@H]4[C@H](C)CC[C@@H]1[C@@]24OO3` [ARTESUNATE] displayed an IC50 in series [1] of 0.001 µM. Besides, the Activity in series [2] (20 µM, in the assay text read “20 uM” for “40 uM”) worked out at 94%.
For the compound `C[C@H]1[C@@H](O)O[C@@H]2O[C@@]3(C)CC[C@H]4[C@H](C)CC[C@@H]1[C@@]24OO3` [ARTENIMOL], the IC50 turned out to be 0.0004 µM in series [1] and 0.00043 µM in series [3]. Also, the Activity in series [2] (20 µM, in the assay text read “at 20 uM” for “at 40 uM”) was 83%.
As to `CCN(CC)CCCC(C)Nc1ccnc2cc(Cl)ccc12` (stereo not given) [CHLOROQUINE], the Activity entry in series [2] (40 µM) was “Non-Toxic”.
On to `CC(C)C[C@H]1C[C@@]2(CC[C@H]3C[C@@H]2C3(C)C)OC2=C1C(=O)C(C)(C)C(=O)C2(C)C`, for which the midpoint of inhibition in series [1], the IC50, lay at 16.6 µM. Besides, the result in series [4] was inactive. For the same compound, the Activity entry in series [2] (40 µM) is listed as “Non-Toxic”.
With `Cc1c2c(c(O)c3c1OC1=C(C(=O)C(C)(C)C(=O)C1(C)C)C3CC(C)C)C(=O)C[C@@H](c1ccccc1)O2` (stereo not given in full), the IC50 in series [1] amounted to 9.8 µM; in series [3] it was 11.9 µM. Also, the Activity result in series [2] (40 µM) is listed as “Non-Toxic”.
In the case of `Cc1c(O)c([C@@H](CC(C)C)C2=C(O)C(C)(C)C(=O)C(C)(C)C2=O)c(O)c2c1O[C@H](c1ccccc1)CC2=O`, the IC50 in series [1] amounted to 3.2 µM. For the same compound, the Activity in series [2] (40 µM) is recorded as 75%.
For the compound `CCc1nc(N)nc(N)c1-c1ccc(Cl)cc1` [PYRIMETHAMINE], the Activity in series [4] and in series [2] (40 µM) was 62% each time.
For the compound `Cc1c(O)c([C@H](CC(C)C)C2=C(O)C(C)(C)C(=O)C(C)(C)C2=O)c(O)c2c1O[C@H](c1ccccc1)CC2=O`, the IC50 in series [1] came out at 3.2 µM. In series [2] (40 µM), this compound displayed an Activity of 75%.
Turning to `CC(C)CC[C@]1(O)[C@H](O)C(C)(C)[C@@H](O)C(C)(C)[C@@H]1O`, the result in series [5] and in series [4] was inactive. In series [2] (40 µM), the Activity result is “Non-Toxic”.
For `Cc1c(O)c2c(c3c1OC1=C(C(=O)C(C)(C)C(=O)C1(C)C)[C@@H]3CC(C)C)O[C@H](c1ccccc1)CC2=O`, half-maximal inhibition in series [1] (IC50) was put at 7.2 µM. Besides, the Activity entry in series [2] (40 µM) is given as “Non-Toxic”.
In the case of `Cc1c(O)c2c(c3c1OC1=C(C(=O)C(C)(C)C(=O)C1(C)C)[C@H]3CC(C)C)O[C@H](c1ccccc1)CC2=O`, it took 7.2 µM to reach half-maximal inhibition in series [1] (IC50). In addition, the Activity result in series [2] (40 µM) is reported as “Non-Toxic”.

The values above are taken from ChEMBL document CHEMBL4145643, “Antiplasmodial β-Triketone-Flavanone Hybrids from the Flowers of the Australian Tree Corymbia torelliana” (J Nat Prod, 2018).
